Data on 28 compounds can be found in ChEMBL document CHEMBL1155020, “Trithiocarbonates as a novel class of HDAC inhibitors: SAR studies, isoenzyme selectivity, and pharmacological profiles” (J Med Chem, 2008).

The target of one assay is Histone deacetylase 1 (Homo sapiens, UniProt Q13547). Description: Inhibition of recombinant HDAC1 expressed in HEK293 cells. Format: cell-based.
Assay [1] addresses T1, Protein deacetylase HDAC6 (Homo sapiens, UniProt Q9UBN7).
T1 sequence (Q9UBN7 whole entry): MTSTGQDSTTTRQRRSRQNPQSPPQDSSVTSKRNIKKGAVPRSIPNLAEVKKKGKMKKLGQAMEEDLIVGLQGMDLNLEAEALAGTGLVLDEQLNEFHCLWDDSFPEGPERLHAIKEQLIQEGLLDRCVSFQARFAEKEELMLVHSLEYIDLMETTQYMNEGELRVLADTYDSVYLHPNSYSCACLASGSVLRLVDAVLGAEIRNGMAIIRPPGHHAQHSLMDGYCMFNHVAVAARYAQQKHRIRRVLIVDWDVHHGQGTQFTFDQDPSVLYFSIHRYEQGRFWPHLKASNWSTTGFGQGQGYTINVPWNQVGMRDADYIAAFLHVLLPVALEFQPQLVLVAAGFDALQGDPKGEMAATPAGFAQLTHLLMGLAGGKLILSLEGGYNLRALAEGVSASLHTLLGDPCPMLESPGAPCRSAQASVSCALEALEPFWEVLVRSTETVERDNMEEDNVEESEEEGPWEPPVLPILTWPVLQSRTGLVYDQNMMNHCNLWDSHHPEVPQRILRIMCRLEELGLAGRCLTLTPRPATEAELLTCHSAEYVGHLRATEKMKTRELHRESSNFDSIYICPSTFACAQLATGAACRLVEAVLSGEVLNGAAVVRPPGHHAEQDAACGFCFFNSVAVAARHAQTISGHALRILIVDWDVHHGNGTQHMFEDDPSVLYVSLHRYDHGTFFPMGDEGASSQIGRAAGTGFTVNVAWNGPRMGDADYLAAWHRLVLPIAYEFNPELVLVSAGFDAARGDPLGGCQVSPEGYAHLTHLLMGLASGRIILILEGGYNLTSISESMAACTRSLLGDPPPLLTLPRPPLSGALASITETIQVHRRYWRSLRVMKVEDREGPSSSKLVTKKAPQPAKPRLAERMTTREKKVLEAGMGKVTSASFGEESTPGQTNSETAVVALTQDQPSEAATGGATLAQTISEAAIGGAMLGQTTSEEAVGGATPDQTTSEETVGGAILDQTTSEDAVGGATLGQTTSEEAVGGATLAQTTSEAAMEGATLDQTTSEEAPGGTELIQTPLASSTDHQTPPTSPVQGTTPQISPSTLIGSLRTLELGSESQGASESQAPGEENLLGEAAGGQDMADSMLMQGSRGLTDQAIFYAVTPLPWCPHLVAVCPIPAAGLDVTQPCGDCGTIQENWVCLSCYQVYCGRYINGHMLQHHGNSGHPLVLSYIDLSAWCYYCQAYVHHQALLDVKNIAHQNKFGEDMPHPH
Description: Inhibition of recombinant HDAC6 expressed in HEK293 cells. Format: cell-based.

The target in assay [2] is Histone deacetylase. Description: Inhibition of nuclear HDAC isolated from human HeLa cells. Format: cell-based.
The target in assay [3] is Histone deacetylase. Description: Inhibition of HDAC in human HeLa cells. Format: cell-based.
Another assay concerns HeLa. Description: Cytotoxicity against human HeLa cells after 72 hrs by alamar blue assay. The assay is classed as functional, cell-based. A digest of the protocol: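 HeLa cells were seeded at densities allowing growth through 72 h of compound exposure at 37 °C, 5% CO2. Viability was read by Alamar Blue (resazurin) reduction. Replicate assays were averaged, and IC50 was taken from concentration-effect curves.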

Sequence of Histone deacetylase 1 (Q13547 whole entry): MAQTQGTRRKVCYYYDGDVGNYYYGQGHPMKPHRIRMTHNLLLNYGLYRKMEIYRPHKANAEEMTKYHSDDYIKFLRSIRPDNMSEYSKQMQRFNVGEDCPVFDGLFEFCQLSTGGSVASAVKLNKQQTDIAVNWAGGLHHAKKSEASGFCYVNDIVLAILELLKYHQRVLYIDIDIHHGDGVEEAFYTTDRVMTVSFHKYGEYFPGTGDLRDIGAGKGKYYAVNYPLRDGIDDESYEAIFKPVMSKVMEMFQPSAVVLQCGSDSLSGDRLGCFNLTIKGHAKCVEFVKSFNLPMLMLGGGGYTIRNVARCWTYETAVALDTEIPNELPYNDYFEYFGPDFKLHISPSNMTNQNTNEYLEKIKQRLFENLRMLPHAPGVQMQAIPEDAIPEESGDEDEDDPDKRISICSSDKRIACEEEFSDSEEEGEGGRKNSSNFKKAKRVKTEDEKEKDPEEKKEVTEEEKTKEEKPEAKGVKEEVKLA

Consider `CCSC(=S)SCC(=O)c1ccc(NC(C)=O)cc1`, for which the 50% inhibitory concentration (IC50) is 1680 nM at Histone deacetylase 1; 180 nM in assay [1]; 318 nM on Histone deacetylase [2]; 857 nM against Histone deacetylase [3]; 1460 nM with HeLa.
`CCOC(=S)SCC(=O)c1ccc(OC)cc1`: the IC50 worked out at 1380 nM on Histone deacetylase 1; 448 nM in assay [1]; 811 nM against Histone deacetylase [2]; 4720 nM against Histone deacetylase [3]; 4640 nM in the assay with HeLa.
On to `CCSC(=S)SCC(=O)c1ccc(C(=O)NCc2cc(C)cc(C)c2)s1`, for which the IC50 at Histone deacetylase 1 is 587 nM; in assay [1], 396 nM; on Histone deacetylase [2], 15 nM; at Histone deacetylase [3] it was 836 nM; in the assay on HeLa it was 31300 nM.
For `CCSC(=S)SCC(=O)c1cccc(CNC(C)=O)c1`, the IC50 on Histone deacetylase 1 stood at 38200 nM; in assay [1] it was 816 nM; at Histone deacetylase [2] it was 6590 nM; at Histone deacetylase [3] it was 6820 nM; in the assay with HeLa, 11300 nM.
Take `CCSC(=S)SCC(=O)c1ccc(C(=O)N[C@@H](C)c2ccccc2)s1`: the IC50 was 497 nM on Histone deacetylase 1; 135 nM in assay [1]; 49 nM against Histone deacetylase [2]; 1030 nM at Histone deacetylase [3]; 15800 nM with HeLa.
The corresponding values for `COc1ccc(C(=O)CSC(=S)SCCOc2ccccc2)cc1` are 9720 nM, 4570 nM, 128 nM, 11600 nM and 5460 nM.
Take `CCSC(=S)SCC(=O)c1ccc(C(=O)NCc2ccccc2)s1`: the IC50 was 340 nM on Histone deacetylase 1; 44 nM in assay [1]; 19 nM against Histone deacetylase [2]; 411 nM against Histone deacetylase [3]; 13000 nM in the assay on HeLa.
For `CCSC(=S)SCC(=O)c1cccc(C(=O)NCCOc2ccccc2)c1`, the IC50 on Histone deacetylase 1 turned out to be 328 nM; in assay [1], 198 nM; at Histone deacetylase [2], 27 nM; against Histone deacetylase [3], 500 nM; in the assay on HeLa, 10200 nM.
Consider `CCSC(=S)SCC(=O)c1ccc(NC(=O)c2cccnc2)cc1`, for which the IC50 on Histone deacetylase 1 was 1160 nM; in assay [1] it was 421 nM; at Histone deacetylase [2] it was 174 nM; at Histone deacetylase [3] it was 865 nM; in the assay on HeLa, 5160 nM.
In the case of `CCSC(=S)SCC(=O)c1cccc(NS(=O)(=O)c2ccccc2)c1`, the IC50 on Histone deacetylase 1 stood at 1550 nM; in assay [1], 104 nM; against Histone deacetylase [2] it was 127 nM; on Histone deacetylase [3], 2780 nM; with HeLa it was 11900 nM.
With `CCSC(=S)SCC(=O)c1cccc(C(=O)NCc2ccccc2)c1`, the IC50 on Histone deacetylase 1 is 672 nM; in assay [1] it was 195 nM; against Histone deacetylase [2] it was 49 nM; against Histone deacetylase [3] it was 533 nM; with HeLa, 13100 nM.
With `COc1ccc(C(=O)CSC(=S)SCCNC(C)=O)cc1`, the IC50 amounted to 7510 nM on Histone deacetylase 1; 1640 nM in assay [1]; 467 nM at Histone deacetylase [2]; 3470 nM on Histone deacetylase [3]; 11100 nM in the assay on HeLa.
As for `CCSC(=S)SCC(=O)c1ccc(NC(=O)c2ccccc2)cc1`, the IC50 is 10400 nM at Histone deacetylase 1; 175 nM in assay [1]; 74 nM on Histone deacetylase [2]; 7460 nM on Histone deacetylase [3]; 15800 nM in the assay with HeLa.
As to `CCSC(=S)SCC(=O)c1ccc(C(=O)NCc2ccccc2)cc1`, the IC50 at Histone deacetylase 1 worked out at 5780 nM; in assay [1], 830 nM; on Histone deacetylase [2] it was 90 nM; against Histone deacetylase [3], 1500 nM; in the assay with HeLa, 23900 nM.
As for `CCNC(=S)SCC(=O)c1ccc(NC(C)=O)cc1`, the IC50 is 141 nM at Histone deacetylase 1; 18 nM in assay [1]; 94 nM against Histone deacetylase [2]; 1120 nM at Histone deacetylase [3]; 11000 nM in the assay on HeLa.
Turning to `CCSC(=S)SCC(=O)c1ccc(C(=O)NCCOc2ccccc2)cc1`, the IC50 is 712 nM on Histone deacetylase 1; 483 nM in assay [1]; 32 nM against Histone deacetylase [2]; 964 nM at Histone deacetylase [3]; 18200 nM in the assay with HeLa.
`CCNC(=S)SCC(=O)c1ccc(OC)cc1`: the 50% inhibitory concentration (IC50) on Histone deacetylase 1 stood at 215 nM; in assay [1] it was 94 nM; against Histone deacetylase [2] it was 195 nM; in the assay on HeLa, 7800 nM.
Take `CCSC(=S)SCC(=O)c1ccc(C(=O)Nc2ccccc2)s1`: the IC50 amounted to 31600 nM on Histone deacetylase 1; 245 nM in assay [1]; 63 nM against Histone deacetylase [2]; 423 nM at Histone deacetylase [3]; 50000 nM in the assay with HeLa.
For `CCSC(=S)SCC(=O)c1ccc(CNC(=O)c2ccccc2)cc1`, the IC50 on Histone deacetylase 1 came out at 523 nM; in assay [1], 301 nM; at Histone deacetylase [2], 46 nM; against Histone deacetylase [3], 632 nM; in the assay with HeLa it was 12700 nM.
The corresponding values for `CCSC(=S)SCC(=O)c1ccc(OC)cc1` are 4560 nM, 1220 nM, 375 nM, 4670 nM and 1960 nM.
The corresponding values for `COCCSC(=S)SCC(=O)c1ccc(OC)cc1` are 8940 nM, 2130 nM, 293 nM, 5530 nM and 7880 nM.
On to `CCSC(=S)SCC(=O)c1ccc(CN(C)C(C)=O)cc1`, for which the IC50 came out at 946 nM on Histone deacetylase 1; 256 nM in assay [1]; 384 nM at Histone deacetylase [2]; 6330 nM against Histone deacetylase [3]; 21500 nM in the assay with HeLa.
On to `CCSC(=S)SCC(=O)c1ccc(CC(=O)NCc2ccc(OC)cc2)s1`, for which the IC50 on Histone deacetylase 1 stood at 887 nM; in assay [1], 175 nM; against Histone deacetylase [2], 26 nM; at Histone deacetylase [3] it was 600 nM; in the assay on HeLa, 1450 nM.
In the case of `CCSC(=S)SCC(=O)c1ccc(Nc2ncnc3ccccc23)cc1`, the IC50 at Histone deacetylase 1 was found to be 25800 nM; in assay [1], 390 nM; against Histone deacetylase [2], 379 nM; against Histone deacetylase [3], 2990 nM; in the assay with HeLa it was 2640 nM.
With `CCSC(=S)SCC(=O)c1ccc(S(=O)(=O)Nc2ccc(Cl)cc2)cc1`, the IC50 was 589 nM on Histone deacetylase 1; 340 nM in assay [1]; 8 nM on Histone deacetylase [2]; 299 nM against Histone deacetylase [3]; 6080 nM in the assay with HeLa.
Regarding `CCSC(=S)SCC(=O)c1cccc(S(=O)(=O)Nc2cccc(C(N)=O)c2)c1`, the concentration for half-maximal inhibition (IC50) on Histone deacetylase 1 was found to be 1560 nM; in assay [1], 181 nM; against Histone deacetylase [2] it was 97 nM; at Histone deacetylase [3], 1150 nM; in the assay on HeLa, 7740 nM.
Regarding `CCSC(=S)SCC(=O)c1cccc(NC(=O)c2cccnc2)c1`, the IC50 on Histone deacetylase 1 came to 388 nM; in assay [1], 38 nM; on Histone deacetylase [2] it was 184 nM; against Histone deacetylase [3] it was 646 nM; in the assay on HeLa, 7020 nM.
Regarding `CCSC(=S)SCC(=O)c1ccc(NC(=O)Nc2ccccc2)cc1`, the IC50 on Histone deacetylase 1 was found to be 18800 nM; in assay [1], 606 nM; on Histone deacetylase [2], 40 nM; on Histone deacetylase [3], 1190 nM; in the assay on HeLa, 20200 nM.
